Assay outcomes: PubChem BioAssay, several laboratories
In the library only some 1.9% were active in any assay of this set; here they are far more common.
procasp3 activ: activates human procaspase-3; activation, % at 8.5 µM; recombinant procaspase-3 D3A, Ac-DEVD-pNA absorbance 405 nm; P42574; actives 0.11% (n = 330,000);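 active means activation above the mean of all tested compounds plus 3 SD, cut at about 21% in these data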
Target sequence (P42574 whole entry D9A/D28A/D175A): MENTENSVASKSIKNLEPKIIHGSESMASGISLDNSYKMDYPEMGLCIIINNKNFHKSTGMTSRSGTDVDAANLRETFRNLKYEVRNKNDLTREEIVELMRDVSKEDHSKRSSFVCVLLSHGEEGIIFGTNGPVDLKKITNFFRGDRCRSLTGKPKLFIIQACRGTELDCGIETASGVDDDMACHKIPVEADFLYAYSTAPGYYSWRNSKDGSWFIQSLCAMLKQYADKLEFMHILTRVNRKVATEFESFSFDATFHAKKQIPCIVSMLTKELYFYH
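Technique: 405 nm absorbance of p-nitroaniline, reads at 0 and 120 min; Test system: Procaspase-3 D3A mutant; Incubation: 1 h enzyme-compound preincubation, then 2 h substrate reaction, 25 °C; Repeats: singlicate, each compound tested once; Benchmarks: low control DMSO wells, high control DMSO plus 5 µM PC-3 D3A.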
FXN GAA850 act: frataxin GAA850 promoter activation; HEK293 lucGAA850 FXN promoter luciferase reporter, 24 h; percent of 10 µM SAHA response; activation, % at 6 µM; actives 0.56% (n = 360,000); AID 540364;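 active means activation above the average of all compounds screened plus 3 SD, cutoff fixed separately per campaign, cut at about 7.5% in these data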
Calb FLC: C. albicans growth modulation with fluconazole | AID 1979 | C. albicans CaCi-2 + fluconazole, Alamar Blue growth, 48 h | growth inhibition, % (test concentration not listed) | actives 0.57% (n = 300,000);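 active means growth inhibition above about 58% in most replicates, limit read from the data, passing the limit was not always enough; inconclusive means exactly half the replicates above a set limit; inactive means most replicates below a set limit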;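 further: all wells also contain fluconazole at 8 µg/ml as a sub-toxic cotreatment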
Neddylation inh: inhibitors of human cullin neddylation; P61081+Q13564; TR-FRET cullin neddylation, biochemical; inhibition, % at 25 µM; actives 0.58% (n = 360,000); AID 651699; in the data active means inhibition above about 36%
HIF activator: HIF pathway transcriptional activation. U2OS HRE-luciferase reporter, luminescence; normalized: DMSO 0%, desferrioxamine 100%. activation, % at 7.5 µM (by protocol). actives 0.32% (n = 300,000). AID 1910;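 active means mean activation of at least 10% of the iron chelator positive control signal, with at least half of replicates also reaching 10%; inconclusive means mean and replicate majority disagree about reaching 10%; inactive means mean and most replicates under 10%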
procasp7 counter: counter-screen for procaspase-3 activators: activators of human procaspase-7; recombinant procaspase-7, Ac-DEVD-pNA absorbance 405 nm; D23A/D198A/D206A triple mutant, cannot self-cleave; scale: DMSO 0, 5 µM enzyme 100; activation, % at 8.5 µM; P55210; actives 0.093% (n = 330,000);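 active means percent activation above the screen-wide mean plus 3 SD, cut at about 25% in these data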
Target sequence (P55210 whole entry D23A/D198A/D206A): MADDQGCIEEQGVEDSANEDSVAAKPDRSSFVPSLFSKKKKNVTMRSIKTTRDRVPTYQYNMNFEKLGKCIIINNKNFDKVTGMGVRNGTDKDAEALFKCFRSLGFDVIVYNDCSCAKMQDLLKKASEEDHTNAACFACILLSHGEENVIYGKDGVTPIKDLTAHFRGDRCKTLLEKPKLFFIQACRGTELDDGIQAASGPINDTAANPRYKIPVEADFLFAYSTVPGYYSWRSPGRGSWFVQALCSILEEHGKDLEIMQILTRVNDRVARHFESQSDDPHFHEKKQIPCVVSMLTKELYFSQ
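System: Uncleavable procaspase-7 mutant enzyme; Amount: 2 µM procaspase-7 mutant as dispensed; Schedule: 1 h compound preincubation, 2 h substrate cleavage, 25 °C; Measured by: 405 nm absorbance of p-nitroaniline; Evaluation: percent activation from buffer-corrected 0–120 min absorbance change; Control set: low DMSO alone, high DMSO plus 5 µM PC-7.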
Neddyl conf: confirmation of human cullin neddylation inhibitors | shares compounds with Neddylation inh | TR-FRET cullin neddylation biochemical assay | calls only at 25 µM | actives 13% (n = 1,800); in the data active means inhibition above about 40%;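 further: neddylation substrate is the cullin 1 ring ligase complex with SKP2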
Large screens that a line does not name were inactive (follow-up assays come after a bar, where shown).

O=C(C1CC(=O)N(c2ccc(Cl)cc2)C1)N1CCCCCC1 (stereo not drawn)	none
CCOc1cc(/C=N\Nc2ncc(F)c(N3CCOCC3)n2)ccc1Oc1nc(Cl)ncc1F	none
Cc1cccc2sc(NNC(=O)c3ccc(S(=O)(=O)N4CCc5ccccc5C4)cc3)nc12	HIF activator 14
CCOC(=O)C1=CCN(S(=O)(=O)c2ccc(C)cc2)[C@H]1c1ccccc1Cl	none (no result: procasp3 activ, FXN GAA850 act, Calb FLC, HIF activator, procasp7 counter)
CCCCN(CC)CCCNC(=O)c1cc2c(=O)n(C)c3ccccc3c2n1C	Neddylation inh 43.0 | Neddyl conf inactive
O=C(/C=C/Sc1ccc(C(F)(F)F)cn1)c1ccccc1	none
Cc1ccc(OCc2cc(C(=O)N(C)C3CCCc4ccccc43)no2)cc1C (stereo not drawn)	none (no result: procasp3 activ, Calb FLC, HIF activator, procasp7 counter)
CCOCCCn1c(SCc2nc3ccccc3s2)nc2ccccc2c1=O	none
CC(CCc1ccccc1)NC(=O)COC(=O)c1cccc(N(C)C)c1 (stereo not drawn)	Neddylation inh 46 | Neddyl conf inactive
CC(C)OCCCNc1nc2c(cnn2C)c(=O)[nH]1	none (no result: procasp3 activ, Calb FLC, HIF activator, procasp7 counter)
Cc1coc2c(C)c3oc(=O)c(CCC(=O)NCCCN4CCCC4=O)c(C)c3cc12	none (not shown: Neddylation inh)
Cc1cc(=O)n2[nH]c(-c3ccc(C(C)(C)C)cc3)cc2n1	none
Cc1ccc2c3c([nH]c2c1)C(=O)CC(C)(C)S3	Neddylation inh 46 | Neddyl conf inactive
Nn1c(SCC(=O)NCC2CCCO2)nnc1-c1ccc(OC(F)F)cc1 (stereo not drawn)	none
Cc1ccc(S(=O)(=O)c2ccc([N+](=O)[O-])o2)cc1	none (no result: procasp3 activ, Calb FLC, HIF activator, procasp7 counter)
O=C(Cn1cnc2ccccc2c1=O)N1CCN(S(=O)(=O)c2ccc(F)cc2)CC1	none (no result: Calb FLC, HIF activator)
CC(=O)c1ccc(NC(=O)CN2c3cccc4cccc(c34)S2(=O)=O)cc1	Neddylation inh 48 (no result: Calb FLC, HIF activator) | Neddyl conf inactive
COc1ccc(/C=N\NC(=O)c2cc3c(ccc4ccccc43)o2)cc1O	Neddylation inh 45 (no result: procasp3 activ, HIF activator, procasp7 counter) | Neddyl conf inactive
COC(=O)CCCn1cc(CN2CC(N3CCCCC3)CS2(=O)=O)nn1 (stereo not drawn)	none (no result: procasp3 activ, FXN GAA850 act, Calb FLC, HIF activator, procasp7 counter)
CCOc1ccccc1N(C(=O)c1snc(C(N)=O)c1N)C(C(=O)NCC1CCCO1)c1ccc2ncccc2c1 (stereo not drawn)	Neddylation inh 52 | Neddyl conf inactive
COc1ccc2nc3ccccc3[n+]([O-])c2c1	Neddylation inh 47 (no result: procasp3 activ, Calb FLC, HIF activator, procasp7 counter)
Cc1nnc(SCc2nc3ccccc3s2)n1-c1ccccc1	none
Nc1ccn([C@@H]2O[C@H](CNCc3cnc(N4CCOCC4)nc3)[C@@H](O)[C@H]2O)c(=O)n1	none (no result: procasp3 activ, Calb FLC, HIF activator, procasp7 counter)
COc1ccccc1OCC(=O)Nc1ccccc1C(=O)NCc1ccco1	none
CN(Cc1ccccc1F)C(=O)CN1c2cccc3cccc(c23)S1(=O)=O	Neddylation inh 50 | Neddyl conf active
N#Cc1c(C#N)c(SSc2c(C#N)c(C#N)c(N)n2-c2ccccc2)n(-c2ccccc2)c1N	none (no result: procasp3 activ, Calb FLC, HIF activator, procasp7 counter)
COc1cc(OC)cc(C(=O)NNC(=O)c2cc3ccccc3cc2O)c1	Calb FLC 81 (no result: procasp3 activ, procasp7 counter)
COc1ccc(/C=C\c2cc(OC)c(OC)cc2CC[N+](C)(C)C)cc1OC	Neddylation inh 43.1 | Neddyl conf inactive
CCCCNC(=O)C1(C)CCC(=O)N1C1CC1 (stereo not drawn)	none (no result: procasp3 activ, FXN GAA850 act, Calb FLC, HIF activator, procasp7 counter)
Cc1cccc(C(=O)OCC(=O)NC(C)CCc2ccccc2)c1 (stereo not drawn)	none
COc1ccc(CCNC(=O)C2(C)CCC(=O)N2Cc2ccc(F)cc2Cl)cc1OC (stereo not drawn)	Neddylation inh 52.2 | Neddyl conf inactive
CC1CCCN(CCCNC(=O)c2ccc(N3CCCC3=O)cc2)C1 (stereo not drawn)	none
COc1ccc(CCOC(=O)c2ccc(N)c([N+](=O)[O-])c2)cc1	none
O=C(c1cnn2c(C(F)F)cc(-c3ccccc3)nc12)N1CCc2ccccc2C1	Neddylation inh 48.3 | Neddyl conf inactive
CCCCn1nc(C(=O)Nc2ccc(-n3cnnn3)cc2)c2ccccc2c1=O	Neddylation inh 45 (no result: Calb FLC, HIF activator) | Neddyl conf inactive
O=C(O)c1ccc(/C=N/NC(=O)c2cc3c(ccc4ccccc43)o2)cc1	Neddylation inh 43 | Neddyl conf inactive
CC1(C(=O)NS(=O)(=O)C2CC2)CCN(C(=O)c2ccc3ccccc3n2)C1 (stereo not drawn)	none (no result: procasp3 activ, Calb FLC, HIF activator, procasp7 counter)
CCn1c(=O)c(C(=O)NCc2ccccc2)c(O)c2ccccc21	none
Cc1cccc(S(=O)(=O)C(C#N)c2nc3ccccc3nc2N2CC(C)OC(C)C2)c1 (stereo not drawn)	Neddylation inh 46 | Neddyl conf inactive
O=C(N/N=C/c1cn(Cc2ccccc2)c2ccccc12)c1cc(O)cc(O)c1	Neddylation inh 41 (no result: procasp3 activ, procasp7 counter) | Neddyl conf active
COc1ccc(C(CCN2CCOCC2)c2c(O)cc(OC)cc2OC)cc1 (stereo not drawn)	none
C=CCNc1ncnc2c1cnn2-c1ccc(OC)cc1	Neddylation inh 45.6 | Neddyl conf inactive
c1ccc(Nc2cccc3c(Nc4ccccc4)cccc23)cc1	Neddylation inh 38 | Neddyl conf active
Fc1ccc(Nc2nc(NCc3ccco3)c3ccccc3n2)cc1	Neddylation inh 43
O=C(NC1CC1)c1ccc2sc([C@@H]3O[C@H](CO)[C@H](O)[C@H](O)[C@H]3O)nc2c1	none (no result: procasp3 activ, Calb FLC, HIF activator, procasp7 counter)
CC(=O)N1N=C(c2ccc(Cl)cc2)CC1c1ccco1 (stereo not drawn)	none
Cc1cc(C(=O)NNC(=O)CCCOc2ccccc2)c(C)o1	none
O=C1N/C(=C/c2cccn2-c2ccccc2)C(=O)N1Cc1ccccc1F	Neddylation inh 38 | Neddyl conf inactive
CCn1c(SC(C)C(=O)NCC2CCCO2)nc2scc(-c3ccccc3)c2c1=O (stereo not drawn)	none
COc1ccc(C)cc1NC(=O)c1nn(-c2ccccc2)cc1OC	Neddylation inh 49 | Neddyl conf inactive
COc1ccc2c(c1)[nH]c1c(Cl)ncnc12	Calb FLC inconclusive, Neddylation inh 40.2 | Neddyl conf inactive
C=CCC[C@@H](CCCCC)OC(=O)/C=C/[C@H](O)[C@@H](O)C[C@H](O)CC=C	none (no result: procasp3 activ, FXN GAA850 act, Calb FLC, HIF activator, procasp7 counter)
O=C1CS/C(=N\N=C\c2ccco2)N1c1ccccc1	Neddylation inh 42.1 | Neddyl conf inactive
Cc1ccc(O)c(/C=N/NC(=O)CN2CCCC2)c1	Neddylation inh 46, HIF activator 15 | Neddyl conf inactive
NC(=O)c1ccc(NC(=O)C2CCCC2)cc1	none
CC/C(=N\Nc1ccnc2cc(Cl)ccc12)c1ccc(O)cc1	Neddylation inh 41 | Neddyl conf inactive
Nc1c(C(=O)NC2CC2)c2nc3ccccc3nc2n1-c1ccc2c(c1)OCO2	Neddylation inh 50.1
CCN=c1scc(-c2ccccc2)n1/N=C/c1ccccn1	none
CCOc1ccc2oc(C(=O)Nc3ccc(N4CCOCC4)cc3)c(C)c2c1	none
